The values below come from ChEMBL document CHEMBL4138058, “Design and synthesis of novel selective estrogen receptor degradation inducers based on the diphenylheptane skeleton” (Medchemcomm, 2017).

Holding throughout (assay type): cell-based
Data set [1] deals with T1, Androgen receptor (Homo sapiens) (UniProt P10275).
T1 sequence (whole entry): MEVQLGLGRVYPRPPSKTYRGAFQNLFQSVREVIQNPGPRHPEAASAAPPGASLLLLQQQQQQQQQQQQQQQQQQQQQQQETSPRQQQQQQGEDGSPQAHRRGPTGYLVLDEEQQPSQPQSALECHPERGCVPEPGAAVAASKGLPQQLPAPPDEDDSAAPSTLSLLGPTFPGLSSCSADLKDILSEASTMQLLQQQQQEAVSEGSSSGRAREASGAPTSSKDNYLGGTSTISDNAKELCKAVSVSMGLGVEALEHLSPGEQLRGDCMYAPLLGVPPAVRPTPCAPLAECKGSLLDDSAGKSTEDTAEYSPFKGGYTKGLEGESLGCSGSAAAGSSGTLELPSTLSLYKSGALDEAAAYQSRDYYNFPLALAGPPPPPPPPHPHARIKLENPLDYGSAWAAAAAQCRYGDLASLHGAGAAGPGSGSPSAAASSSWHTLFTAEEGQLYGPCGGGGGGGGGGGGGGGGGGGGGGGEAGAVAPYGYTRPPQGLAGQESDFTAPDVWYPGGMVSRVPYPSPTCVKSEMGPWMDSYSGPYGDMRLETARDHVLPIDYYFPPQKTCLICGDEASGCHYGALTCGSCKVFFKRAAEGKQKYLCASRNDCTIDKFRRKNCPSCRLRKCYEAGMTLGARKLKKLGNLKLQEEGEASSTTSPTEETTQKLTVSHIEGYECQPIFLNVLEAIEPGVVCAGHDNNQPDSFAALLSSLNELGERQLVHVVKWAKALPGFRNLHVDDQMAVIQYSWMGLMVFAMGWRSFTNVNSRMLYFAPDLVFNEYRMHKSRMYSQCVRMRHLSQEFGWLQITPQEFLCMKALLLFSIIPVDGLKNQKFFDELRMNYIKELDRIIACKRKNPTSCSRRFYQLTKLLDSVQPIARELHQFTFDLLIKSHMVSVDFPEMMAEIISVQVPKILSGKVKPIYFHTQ
The data set is described as follows: Downregulation of androgen receptor expression in human MCF7 cells at 1 uM after 6 hrs by Western blot method relative to lamin B. The procedure, abridged:
(§1)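 MCF-7 cells kept in DMEM with 10% FBS, kanamycin and 10 μg/mL insulin, then exposed to compounds for 6 h. Lysates made in SDS buffer (0.1 M Tris-HCl pH 8.0, 10% glycerol, 1% SDS), boiled, BCA-normalized and run on SDS-PAGE. Blots probed with anti-ERα, AR, AhR or VDR and β-actin or lamin B. Chemiluminescence quantified as target/loading-protein ratio; means ± S.E., n=3.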

The target of data set [2] is T2, Estrogen receptor (Homo sapiens) (UniProt P03372).
T2 sequence (whole entry): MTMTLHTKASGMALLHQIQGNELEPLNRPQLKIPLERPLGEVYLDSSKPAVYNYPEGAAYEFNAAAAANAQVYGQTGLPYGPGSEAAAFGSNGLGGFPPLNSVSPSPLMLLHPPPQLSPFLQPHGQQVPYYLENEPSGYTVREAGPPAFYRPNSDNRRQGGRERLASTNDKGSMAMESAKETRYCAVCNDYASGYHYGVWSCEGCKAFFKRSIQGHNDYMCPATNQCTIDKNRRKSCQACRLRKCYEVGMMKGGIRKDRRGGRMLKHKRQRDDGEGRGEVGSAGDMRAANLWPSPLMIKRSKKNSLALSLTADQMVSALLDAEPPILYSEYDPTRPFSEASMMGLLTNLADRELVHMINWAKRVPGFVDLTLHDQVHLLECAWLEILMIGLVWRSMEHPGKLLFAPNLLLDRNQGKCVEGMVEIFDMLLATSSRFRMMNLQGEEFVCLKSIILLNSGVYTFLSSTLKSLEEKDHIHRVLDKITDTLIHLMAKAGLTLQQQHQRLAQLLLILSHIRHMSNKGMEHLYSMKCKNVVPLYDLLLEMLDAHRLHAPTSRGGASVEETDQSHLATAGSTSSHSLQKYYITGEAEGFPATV
Put plainly: Downregulation of ERalpha expression in human MCF7 cells at 1 uM after 6 hrs in presence of proteasome inhibitor MG132 by Western blot method relative to lamin B. The method, boiled down: as §1

Data set [3] deals with T3, Aryl hydrocarbon receptor (Homo sapiens, UniProt P35869).
T3 sequence (P35869 whole entry): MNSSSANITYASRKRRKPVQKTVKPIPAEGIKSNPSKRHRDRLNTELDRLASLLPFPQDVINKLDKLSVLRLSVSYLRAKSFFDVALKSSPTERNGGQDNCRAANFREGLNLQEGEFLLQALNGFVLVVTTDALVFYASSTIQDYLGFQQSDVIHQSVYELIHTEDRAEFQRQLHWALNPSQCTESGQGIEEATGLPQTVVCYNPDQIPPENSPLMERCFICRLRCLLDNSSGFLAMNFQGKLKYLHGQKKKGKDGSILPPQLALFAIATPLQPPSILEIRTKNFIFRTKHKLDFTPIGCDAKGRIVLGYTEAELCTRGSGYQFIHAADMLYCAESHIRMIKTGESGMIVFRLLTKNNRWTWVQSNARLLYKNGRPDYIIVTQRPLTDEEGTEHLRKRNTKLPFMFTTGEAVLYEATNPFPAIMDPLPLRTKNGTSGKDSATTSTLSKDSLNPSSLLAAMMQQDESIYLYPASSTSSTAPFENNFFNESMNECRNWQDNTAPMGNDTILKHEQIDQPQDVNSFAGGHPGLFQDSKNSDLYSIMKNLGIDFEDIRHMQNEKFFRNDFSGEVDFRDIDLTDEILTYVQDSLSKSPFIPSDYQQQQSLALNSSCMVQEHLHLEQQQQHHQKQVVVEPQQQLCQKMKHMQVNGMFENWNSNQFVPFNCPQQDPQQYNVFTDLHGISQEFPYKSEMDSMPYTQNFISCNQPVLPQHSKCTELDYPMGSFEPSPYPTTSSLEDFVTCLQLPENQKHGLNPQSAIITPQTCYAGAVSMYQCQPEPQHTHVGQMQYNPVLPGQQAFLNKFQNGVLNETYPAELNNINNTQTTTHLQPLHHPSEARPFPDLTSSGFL
The data set is described as follows: Downregulation of AhR expression in human MCF7 cells at 10 uM after 6 hrs by Western blot method relative to lamin B. To be noted: mcf7, 6 h. The method, boiled down:
as §1

Data set [4] has as its target T1, Androgen receptor (Homo sapiens). Put plainly: Downregulation of androgen receptor expression in human MCF7 cells at 1 uM after 6 hrs in presence of proteasome inhibitor MG132 by Western blot method relative to lamin B. The method, boiled down:
as §1

For data set [5], the target named is T2, Estrogen receptor (Homo sapiens). Put plainly: Downregulation of ERalpha expression in human MCF7 cells at 3 uM after 6 hrs in presence of proteasome inhibitor MG132 by Western blot method relative to lamin B. The method, boiled down: as §1

With `CCCCCCCCCCNCCOc1ccc(C(CCC)(CCC)c2ccc(O)c(C)c2)cc1C`, the Activity in data set [1] came out at 94%; in data set [2], 117%; in data set [3], 81%; in data set [4] it was 96%; in data set [5] it was 101%.
